Measured values published in ChEMBL document CHEMBL4376901, “Azo-PROTAC: Novel Light-Controlled Small-Molecule Tool for Protein Knockdown” (J Med Chem, 2020).
Active and inactive are the calls of the source.

Assays:
[1] = target: T1, Protein cereblon/Tyrosine-protein kinase ABL1/Breakpoint cluster region protein (Homo sapiens) (UniProt P00519+P11274+Q96SW2); assay: Protac activity at CRBN/BCR-ABL in human K562 cells assessed as reduction in BCR-ABL protein levels at 50 to 250 nM incubated for 24 hrs by Western blot analysis; assay type: cell-based
Procedure, shortened: (§1)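 K562 cells were exposed for 24 h to a concentration gradient of the trans or cis form. BCR-ABL and ABL protein levels were assessed by Western blot in a dose-effect design.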

[2] = target: T2, Protein cereblon/Tyrosine-protein kinase ABL1 (Homo sapiens) (UniProt P00519+Q96SW2); assay: Protac activity at CRBN/ABL in human K562 cells assessed as reduction in ABL protein levels at 50 to 250 nM incubated for 24 hrs by Western blot analysis; assay type: cell-based; procedure, shortened: as §1
[3] = Drug metabolism assessed as photoisomerization to cis-isomer after exposure to UV-C light and measured after 1 hr by UV-visible absorption spectra analysis
[4] = Drug metabolism assessed as photoisomerization to cis-isomer after exposure to white light light up to 240 mins by UV-visible absorption spectra analysis
[5] = Half life for spontaneous thermal relaxation under dark condition at 25 degC; assay type: physicochemical
[6] = Stability in presence of 20 mM of GSH reduced in DMSO/PBS buffer (1:1) solution incubated for 48 hrs; assay type: physicochemical
K562 [7] = assay: Antiproliferative activity against human K562 cells assessed as inhibition of cell proliferation incubated for 48 hrs by CCK8 assay; assay type: functional, cell-based; settings: K562, 48 h
K562 [8] = assay: Cytotoxicity against human K562 cells assessed as inhibition of cell viability incubated for 48 hrs by Cell-titer-Glo luminescent cell viability assay; assay type: functional, cell-based; settings: K562, 48 h
A549 = assay: Cytotoxicity against human A549 cells assessed as inhibition of cell viability incubated for 48 hrs by Cell-titer-Glo luminescent cell viability assay; assay type: functional, cell-based
HCT-116 = assay: Cytotoxicity against human HCT116 cells assessed as inhibition of cell viability incubated for 48 hrs by Cell-titer-Glo luminescent cell viability assay; assay type: functional, cell-based
MCF7 = assay: Cytotoxicity against human MCF7 cells assessed as inhibition of cell viability incubated for 48 hrs by Cell-titer-Glo luminescent cell viability assay; assay type: functional, cell-based
[9] = target: T1, Protein cereblon/Tyrosine-protein kinase ABL1/Breakpoint cluster region protein (Homo sapiens); assay: Protac activity at CRBN/BCR-ABL in human K562 cells assessed as reduction in BCR-ABL protein levels pre-treated with ABL inhibitor dasatinib followed by compound addition at 250 nM incubated for 24 hrs by Western blot analysis; assay type: cell-based
[10] = target: T2, Protein cereblon/Tyrosine-protein kinase ABL1 (Homo sapiens); assay: Protac activity at CRBN/ABL in human K562 cells assessed as reduction in ABL protein levels pre-treated with ABL inhibitor dasatinib followed by compound addition at 250 nM incubated for 24 hrs by Western blot analysis; assay type: cell-based
[11] = target: T1, Protein cereblon/Tyrosine-protein kinase ABL1/Breakpoint cluster region protein (Homo sapiens); assay: Protac activity at CRBN/BCR-ABL in human K562 cells assessed as reduction in BCR-ABL protein levels pre-treated with lenalidomide followed by compound addition at 250 nM incubated for 24 hrs by Western blot analysis; assay type: cell-based
[12] = target: T2, Protein cereblon/Tyrosine-protein kinase ABL1 (Homo sapiens); assay: Protac activity at CRBN/ABL in human K562 cells assessed as reduction in ABL protein levels pre-treated with lenalidomide followed by compound addition at 250 nM incubated for 24 hrs by Western blot analysis; assay type: cell-based
[13] = target: T1, Protein cereblon/Tyrosine-protein kinase ABL1/Breakpoint cluster region protein (Homo sapiens); assay: Protac activity at CRBN/BCR-ABL in human K562 cells assessed as reduction in BCR-ABL protein levels pre-treated with NEDD8-activating enzyme (NAE) inhibitor MLN4924 followed by compound addition at 250 nM incubated for 24 hrs by Western blot analysis; assay type: cell-based
[14] = target: T2, Protein cereblon/Tyrosine-protein kinase ABL1 (Homo sapiens); assay: Protac activity at CRBN/ABL in human K562 cells assessed as reduction in ABL protein levels pre-treated with NEDD8-activating enzyme (NAE) inhibitor MLN4924 followed by compound addition at 250 nM incubated for 24 hrs by Western blot analysis; assay type: cell-based
[15] = target: T1, Protein cereblon/Tyrosine-protein kinase ABL1/Breakpoint cluster region protein (Homo sapiens); assay: Protac activity at CRBN/BCR-ABL in human K562 cells assessed as reduction in BCR-ABL protein levels at 250 nM incubated for 4 hrs by Western blot analysis; assay type: cell-based; settings: in the assay text read “10 hrs” for “4 hrs”
Procedure, shortened: (§2)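 Time-course in K562 cells at a fixed 250 nM PROTAC, run separately with the trans and cis forms. Cells were harvested at several time points. BCR-ABL and ABL protein levels were read by Western blot.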

[16] = target: T2, Protein cereblon/Tyrosine-protein kinase ABL1 (Homo sapiens); assay: Protac activity at CRBN/ABL in human K562 cells assessed as reduction in ABL protein levels at 250 nM incubated for 4 hrs by Western blot analysis; assay type: cell-based; procedure, shortened: as §2
[17] = target: T1, Protein cereblon/Tyrosine-protein kinase ABL1/Breakpoint cluster region protein (Homo sapiens); assay: Protac activity at CRBN/BCR-ABL in human K562 cells assessed as reduction in BCR-ABL protein levels at 250 nM incubated for 10 hrs by Western blot analysis; assay type: cell-based; procedure, shortened: as §2
[18] = target: T2, Protein cereblon/Tyrosine-protein kinase ABL1 (Homo sapiens); assay: Protac activity at CRBN/ABL in human K562 cells assessed as reduction in ABL protein levels at 250 nM incubated for 10 hrs by Western blot analysis; assay type: cell-based; procedure, shortened: as §2
[19] = target: T1, Protein cereblon/Tyrosine-protein kinase ABL1/Breakpoint cluster region protein (Homo sapiens); assay: Protac activity at CRBN/BCR-ABL in human K562 cells assessed as reduction in BCR-ABL protein levels at 250 nM incubated for 32 hrs by Western blot analysis; assay type: cell-based; parameters: scale not given: the % may be the effect or the level left; procedure, shortened: as §2
[20] = target: T2, Protein cereblon/Tyrosine-protein kinase ABL1 (Homo sapiens); assay: Protac activity at CRBN/ABL in human K562 cells assessed as reduction in ABL protein levels at 250 nM incubated for 32 hrs by Western blot analysis; assay type: cell-based; parameters: scale not given: the % may be the effect or the level left; procedure, shortened: as §2
K562 [21] = assay: Effect on ABL gene expression in human K562 cells at 50 to 500 nM incubated for 36 hrs by RT-qPCR analysis; assay type: ADME, cell-based; settings: k562, 36 h, 0.5 µM
[22] = target: T1, Protein cereblon/Tyrosine-protein kinase ABL1/Breakpoint cluster region protein (Homo sapiens); assay: Protac activity at CRBN/BCR-ABL in human K562 cells assessed as reduction in BCR-ABL protein levels incubated for 24 hrs followed by exposure to UV-C light every 4 hrs by Western blot analysis; assay type: cell-based
Procedure, shortened: (§3)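 K562 cells were treated with the trans form for 24 h, then moved to fresh medium and split into two groups. One group was exposed to UV-C light every 4 h and harvested. The control group was harvested without irradiation at 0, 4, 8, 12, 16 and 24 h. Proteins were read by Western blot.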

[23] = target: T2, Protein cereblon/Tyrosine-protein kinase ABL1 (Homo sapiens); assay: Protac activity at CRBN/ABL in human K562 cells assessed as reduction in ABL protein levels incubated for 24 hrs followed by exposure to UV-C light every 4 hrs by Western blot analysis; assay type: cell-based; procedure, shortened: as §3
[24] = target: T1, Protein cereblon/Tyrosine-protein kinase ABL1/Breakpoint cluster region protein (Homo sapiens); assay: Protac activity at CRBN/BCR-ABL in human K562 cells assessed as reduction in BCR-ABL protein levels incubated for 24 hrs followed by exposure to white light up to 24 hrs hrs by Western blot analysis; assay type: cell-based
Procedure, shortened: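 Cells were preincubated with the cis form while shielded from light, then moved to fresh medium and exposed to visible light. BCR-ABL was followed over time by Western blot.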

[25] = target: T2, Protein cereblon/Tyrosine-protein kinase ABL1 (Homo sapiens); assay: Protac activity at CRBN/ABL in human K562 cells assessed as reduction in ABL protein levels incubated for 24 hrs followed by exposure to white light up to 24 hrs by Western blot analysis; assay type: cell-based
[26] = target: T2, Protein cereblon/Tyrosine-protein kinase ABL1 (Homo sapiens); assay: Protac activity at CRBN/ABL in human K562 cells assessed as reduction in ABL protein levels incubated for 24 hrs by Western blot analysis
[27] = target: T1, Protein cereblon/Tyrosine-protein kinase ABL1/Breakpoint cluster region protein (Homo sapiens); assay: Protac activity at CRBN/BCR-ABL in human K562 cells assessed as reduction in BCR-ABL protein levels incubated for 24 hrs by Western blot analysis
[28] = target: T2, Protein cereblon/Tyrosine-protein kinase ABL1 (Homo sapiens); assay: Protac activity at CRBN/ABL in human K562 cells assessed as reduction in ABL protein levels at 100 nM incubated for 24 hrs by Western blot analysis
[29] = target: T1, Protein cereblon/Tyrosine-protein kinase ABL1/Breakpoint cluster region protein (Homo sapiens); assay: Protac activity at CRBN/BCR-ABL in human K562 cells assessed as reduction in BCR-ABL protein levels at 100 nM incubated for 24 hrs by Western blot analysis
[30] = Drug metabolism assessed as photoisomerization to cis-isomer after exposure to UV-C light and measured up to 120 mins by UV-visible absorption spectra analysis
[31] = target: T2, Protein cereblon/Tyrosine-protein kinase ABL1 (Homo sapiens); assay: Protac activity at CRBN/ABL in human K562 cells assessed as reduction in ABL protein levels at 500 nM incubated for 24 hrs by Western blot analysis
[32] = target: T1, Protein cereblon/Tyrosine-protein kinase ABL1/Breakpoint cluster region protein (Homo sapiens); assay: Protac activity at CRBN/BCR-ABL in human K562 cells assessed as reduction in BCR-ABL protein levels at 500 nM incubated for 24 hrs by Western blot analysis

T2 sequence (P00519 whole entry, looked up): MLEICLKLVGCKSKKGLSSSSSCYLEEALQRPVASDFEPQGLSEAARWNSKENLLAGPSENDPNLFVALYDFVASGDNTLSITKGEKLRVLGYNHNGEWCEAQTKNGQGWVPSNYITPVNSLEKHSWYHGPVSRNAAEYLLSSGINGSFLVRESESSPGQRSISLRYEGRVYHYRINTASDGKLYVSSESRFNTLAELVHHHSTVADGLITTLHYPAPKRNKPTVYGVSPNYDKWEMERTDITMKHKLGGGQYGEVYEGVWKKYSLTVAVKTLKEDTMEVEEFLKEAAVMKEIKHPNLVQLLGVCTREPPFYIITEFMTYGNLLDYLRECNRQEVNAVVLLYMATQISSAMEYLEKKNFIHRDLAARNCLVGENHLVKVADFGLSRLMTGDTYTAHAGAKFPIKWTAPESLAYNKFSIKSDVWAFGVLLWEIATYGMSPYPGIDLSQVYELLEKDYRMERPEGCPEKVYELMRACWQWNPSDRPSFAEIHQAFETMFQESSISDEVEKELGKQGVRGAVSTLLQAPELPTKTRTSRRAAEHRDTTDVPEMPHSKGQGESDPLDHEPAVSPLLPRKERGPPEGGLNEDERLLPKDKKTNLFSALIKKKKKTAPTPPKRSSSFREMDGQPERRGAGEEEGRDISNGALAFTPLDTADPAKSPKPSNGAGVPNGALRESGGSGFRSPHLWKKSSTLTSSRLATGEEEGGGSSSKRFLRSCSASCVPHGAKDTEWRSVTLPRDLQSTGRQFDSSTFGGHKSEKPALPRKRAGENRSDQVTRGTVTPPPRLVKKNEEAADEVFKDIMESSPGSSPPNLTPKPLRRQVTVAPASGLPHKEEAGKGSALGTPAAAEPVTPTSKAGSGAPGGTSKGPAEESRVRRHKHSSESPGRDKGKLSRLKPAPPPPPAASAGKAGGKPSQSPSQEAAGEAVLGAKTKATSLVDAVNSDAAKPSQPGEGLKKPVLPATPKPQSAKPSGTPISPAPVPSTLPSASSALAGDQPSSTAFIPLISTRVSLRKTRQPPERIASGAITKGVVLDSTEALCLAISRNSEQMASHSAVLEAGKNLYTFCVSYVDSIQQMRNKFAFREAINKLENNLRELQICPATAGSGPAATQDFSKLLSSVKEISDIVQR
T2 sequence (Q96SW2 whole entry, looked up): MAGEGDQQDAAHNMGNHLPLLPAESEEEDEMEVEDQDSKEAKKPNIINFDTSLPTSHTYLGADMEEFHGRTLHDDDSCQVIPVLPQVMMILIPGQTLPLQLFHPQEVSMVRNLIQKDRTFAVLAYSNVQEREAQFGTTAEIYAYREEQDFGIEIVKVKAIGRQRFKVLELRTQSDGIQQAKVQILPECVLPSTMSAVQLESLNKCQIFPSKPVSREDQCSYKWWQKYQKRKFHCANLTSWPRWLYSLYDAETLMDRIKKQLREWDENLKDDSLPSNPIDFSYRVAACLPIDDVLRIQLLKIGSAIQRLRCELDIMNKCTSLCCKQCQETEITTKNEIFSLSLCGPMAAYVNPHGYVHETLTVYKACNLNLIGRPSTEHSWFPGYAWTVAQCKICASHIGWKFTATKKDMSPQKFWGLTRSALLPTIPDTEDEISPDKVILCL
T1 sequence (P00519 whole entry, looked up): as the sequence (P00519 whole entry, looked up) above
T1 sequence (P11274 whole entry, looked up): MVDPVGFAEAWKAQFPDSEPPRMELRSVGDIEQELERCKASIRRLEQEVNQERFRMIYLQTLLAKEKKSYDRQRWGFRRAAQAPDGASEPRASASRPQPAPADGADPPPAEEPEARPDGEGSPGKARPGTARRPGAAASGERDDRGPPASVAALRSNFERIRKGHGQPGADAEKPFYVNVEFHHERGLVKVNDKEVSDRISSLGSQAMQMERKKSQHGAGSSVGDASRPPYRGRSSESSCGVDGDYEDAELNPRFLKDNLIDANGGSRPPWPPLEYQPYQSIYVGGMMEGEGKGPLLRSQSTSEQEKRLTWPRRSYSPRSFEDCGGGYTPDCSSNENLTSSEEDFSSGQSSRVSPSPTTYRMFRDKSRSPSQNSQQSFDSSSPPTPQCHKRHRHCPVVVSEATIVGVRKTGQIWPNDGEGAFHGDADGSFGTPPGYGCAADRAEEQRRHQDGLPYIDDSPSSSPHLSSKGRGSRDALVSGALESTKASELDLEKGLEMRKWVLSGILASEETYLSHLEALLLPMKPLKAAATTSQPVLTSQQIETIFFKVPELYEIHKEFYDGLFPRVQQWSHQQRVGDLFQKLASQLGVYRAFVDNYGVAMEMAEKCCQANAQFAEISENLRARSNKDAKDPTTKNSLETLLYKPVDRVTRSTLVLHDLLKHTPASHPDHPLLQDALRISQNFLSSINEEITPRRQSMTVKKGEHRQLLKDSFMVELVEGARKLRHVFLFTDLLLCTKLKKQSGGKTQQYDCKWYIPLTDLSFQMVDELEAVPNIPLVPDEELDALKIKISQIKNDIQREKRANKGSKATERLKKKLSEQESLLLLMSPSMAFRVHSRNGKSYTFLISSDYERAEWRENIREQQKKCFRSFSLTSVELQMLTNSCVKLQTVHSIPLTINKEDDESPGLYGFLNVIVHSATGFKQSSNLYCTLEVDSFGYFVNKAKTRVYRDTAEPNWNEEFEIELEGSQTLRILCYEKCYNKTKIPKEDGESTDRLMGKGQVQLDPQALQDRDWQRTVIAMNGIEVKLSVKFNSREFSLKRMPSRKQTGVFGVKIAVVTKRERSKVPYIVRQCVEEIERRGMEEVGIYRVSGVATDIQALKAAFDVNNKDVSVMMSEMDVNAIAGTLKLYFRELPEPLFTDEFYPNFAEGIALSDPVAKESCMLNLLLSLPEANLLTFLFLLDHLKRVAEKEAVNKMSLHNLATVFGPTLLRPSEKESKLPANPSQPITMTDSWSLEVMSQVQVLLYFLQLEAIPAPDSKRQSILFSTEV
T1 sequence (Q96SW2 whole entry, looked up): as the sequence (Q96SW2 whole entry, looked up) above

Cc1nc(Nc2ncc(C(=O)Nc3c(C)cccc3Cl)s2)cc(N2CCN(CCCCOc3ccc(/N=N/c4ccc(C(=O)Nc5cccc6c5CN(C5CCC(=O)N(C)C5=O)C6=O)cc4)cc3)CC2)n1 (single isomer, unassigned; (-))
inactive: Activity [1] | Activity [2]

Cc1nc(Nc2ncc(C(=O)Nc3c(C)cccc3Cl)s2)cc(N2CCN(CCCCOc3ccc(/N=N/c4ccc(C(=O)Nc5cccc6c5CN(C5CCC(=O)NC5=O)C6=O)cc4)cc3)CC2)n1 (stereo unspecified)
active: Activity [15] | Activity [16] | Activity [17] | Activity [18] | Activity [24] | Activity [25] | Activity [26] Dose-dependent effect | Activity [27] Dose-dependent effect | Activity [28] | Activity [29]
Stable: Stability [6]
Metabolite detected: Drug metabolism [3] | Drug metabolism [4] | Drug metabolism [30]
inactive: Activity (A549) | Activity (HCT-116) | Activity (MCF7) | Activity [9] | Activity [10] | Activity [11] | Activity [12] | Activity [13] | Activity [14] | Activity [22] | Activity [23]
28 nM: EC50 (K562 [8])
68 nM: IC50 (K562 [7])
10.3 h: t1/2 [5]
Non-Toxic: Activity (K562 [21])
> 90%: Activity [19] | Activity [20]

Cc1nc(Nc2ncc(C(=O)Nc3c(C)cccc3Cl)s2)cc(N2CCN(CCOc3ccc(/N=N/c4ccc(C(=O)Nc5cccc6c5CN(C5CCC(=O)NC5=O)C6=O)cc4)cc3)CC2)n1 (stereo unspecified)
active: Activity [28] | Activity [29]

Cc1nc(Nc2ncc(C(=O)Nc3c(C)cccc3Cl)s2)cc(N2CCN(CCCCOc3ccc(/N=N\c4ccc(C(=O)Nc5cccc6c5CN(C5CCC(=O)NC5=O)C6=O)cc4)cc3)CC2)n1 (stereo unspecified)
active: Activity ([24]; TDE = time-dependent effect) Tde | Activity ([25]; TDE = time-dependent effect) Tde
inactive: Activity [19] | Activity [20] | Activity [31] | Activity [32]
